The target of data set [1] is Mitogen-activated protein kinase 8 (Homo sapiens, UniProt P45983). The data set is described as follows: Inhibition of JNK1.
In data set [2] the target is c-Jun N-terminal kinase, JNK (Homo sapiens, UniProt P45983+P53779+P45984). In words: Inhibition of TNF-alpha-stimulated cJun phosphorylation in HepG2 cells. The data set is classed as functional, cell-based. Summed up: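 Cell-based ELISA in HepG2 cells detecting phospho-c-Jun after TNFa stimulation. Inhibition of c-Jun phosphorylation read out and expressed as IC50.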

The nature of data set [3]: Stability in human liver microsome after 30 mins. The data set is classed as ADME. Conditions: liver microsomes, read-out: Stability. Summed up: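 Parent compound incubated with human liver microsomes for 30 min. Percentage of parent recovered afterwards was measured.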
In data set [4] the target is Mitogen-activated protein kinase 1 (Homo sapiens, UniProt P28482). The data set is described as follows: Inhibition of ERK2.
Data set [5] addresses Mitogen-activated protein kinase 9 (Homo sapiens, UniProt P45984). In words: Inhibition of JNK2.
Another data set deals with MAP kinase p38 (Homo sapiens, UniProt O15264+Q15759+Q16539+P53778). In words: Inhibition of p38. The data set is classed as protein assay.

Each structure is given as a SMILES string.

Sequence of Mitogen-activated protein kinase 8 (P45983 whole entry): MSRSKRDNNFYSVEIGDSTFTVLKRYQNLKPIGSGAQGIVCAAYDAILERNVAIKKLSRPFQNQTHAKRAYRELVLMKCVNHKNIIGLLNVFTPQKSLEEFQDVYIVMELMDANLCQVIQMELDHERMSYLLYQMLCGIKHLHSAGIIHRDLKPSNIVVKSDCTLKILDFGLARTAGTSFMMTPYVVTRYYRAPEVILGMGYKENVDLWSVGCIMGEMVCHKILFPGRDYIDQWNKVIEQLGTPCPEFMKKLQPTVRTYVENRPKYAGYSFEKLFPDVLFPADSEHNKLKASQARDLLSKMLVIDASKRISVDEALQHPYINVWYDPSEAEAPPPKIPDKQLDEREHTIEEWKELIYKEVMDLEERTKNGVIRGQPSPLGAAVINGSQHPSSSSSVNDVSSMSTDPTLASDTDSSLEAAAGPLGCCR
Sequence of Mitogen-activated protein kinase 1 (P28482 whole entry): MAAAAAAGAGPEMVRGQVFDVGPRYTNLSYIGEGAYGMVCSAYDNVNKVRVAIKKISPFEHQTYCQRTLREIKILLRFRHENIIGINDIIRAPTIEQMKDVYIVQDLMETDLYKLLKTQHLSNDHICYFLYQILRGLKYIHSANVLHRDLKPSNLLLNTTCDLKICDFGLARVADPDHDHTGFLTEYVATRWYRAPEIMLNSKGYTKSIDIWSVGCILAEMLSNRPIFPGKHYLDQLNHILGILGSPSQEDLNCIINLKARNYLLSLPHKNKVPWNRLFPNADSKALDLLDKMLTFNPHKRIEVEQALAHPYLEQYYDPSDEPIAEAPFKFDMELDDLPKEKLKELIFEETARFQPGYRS
Sequence of Mitogen-activated protein kinase 9 (P45984 whole entry): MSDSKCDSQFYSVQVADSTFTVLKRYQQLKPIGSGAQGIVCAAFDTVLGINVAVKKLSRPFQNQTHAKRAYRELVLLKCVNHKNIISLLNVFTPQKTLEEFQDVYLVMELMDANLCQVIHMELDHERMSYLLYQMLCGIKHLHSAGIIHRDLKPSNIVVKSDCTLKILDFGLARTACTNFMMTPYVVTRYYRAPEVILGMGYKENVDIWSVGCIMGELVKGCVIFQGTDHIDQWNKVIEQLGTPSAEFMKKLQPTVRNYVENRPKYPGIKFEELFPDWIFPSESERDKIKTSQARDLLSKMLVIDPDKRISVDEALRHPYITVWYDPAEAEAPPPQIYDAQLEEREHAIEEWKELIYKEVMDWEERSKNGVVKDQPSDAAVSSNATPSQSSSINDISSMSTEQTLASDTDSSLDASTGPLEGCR

As to `Cn1nc(CCCC(=O)O)c2c(=O)c3cc(Cl)ccc3n(O)c21`, the IC50 is 2.74 µM in data set [1] and more than 30 µM in data set [2]. Take `Cn1nc(C(F)(F)F)c2c(=O)c3cc(Cl)c(Cl)cc3n(O)c21`: the IC50 is 5.14 µM in data set [1] and more than 30 µM in data set [2]. In data set [1], `Cc1nn(C)c2c1c(=O)c1cc(Cl)ccc1n2OC1CCCC1` yielded an IC50 of more than 10 µM. For the compound `Cc1nn(C)c2c1c(=O)c1cc(Cl)ccc1n2O`, the remaining at 0.5 h in data set [3] is 100%. The IC50 in data set [4] was more than 50 µM; in data set [2], more than 30 µM; in data set [5], 3.1 µM; against MAP kinase p38, more than 50 µM.

Regarding `Cc1nn(C)c2c1c(=O)c1cc(-c3ccccc3)ccc1n2O`, in data set [1], the IC50 was more than 10 µM. Take `CNC(=O)Cn1nc(C)c2c(=O)c3cc(Cl)ccc3n(O)c21`: the concentration for half-maximal inhibition (IC50) in data set [1] was 8.77 µM; in data set [2], more than 30 µM. Turning to `Cn1nc(-c2ccc(N)cc2)c2c(=O)c3cc(Cl)ccc3n(O)c21`, in data set [1], the IC50 was more than 10 µM.

`CCn1nc(C)c2c(=O)c3cc(Cl)ccc3n(O)c21`: the figures for the IC50 in data set [1] and in data set [2] were 4.19 µM and more than 30 µM, respectively.

Compound `Cc1nn(C)c2c1c(=O)c1ccccc1n2O` had an IC50 in data set [1] of more than 10 µM. `CN(C)c1cc2c(cc1Cl)c(=O)c1c(C(F)(F)F)nn(C)c1n2O` gave an IC50 in data set [1] of more than 10 µM. For `Cc1nn(CCO)c2c1c(=O)c1cc(Cl)ccc1n2O`, the IC50 was 7.67 µM in data set [1] and more than 30 µM in data set [2]. Consider `CC(C)c1nn(C)c2c1c(=O)c1cc(Cl)ccc1n2O`, for which the 50% inhibitory concentration (IC50) is 2.64 µM in data set [1] and more than 30 µM in data set [2]. On to `Cn1nc(C(C)(C)C)c2c(=O)c3cc(Cl)ccc3n(O)c21`, for which, in data set [1], the IC50 was more than 10 µM.

Regarding `Cc1nn(C)c2c1c(=O)c1cc(-c3cc[nH]n3)ccc1n2O`, the IC50 in data set [1] was more than 10 µM. As to `Cn1c2[n+]([O-])c3ccc(Cl)cc3c(=O)c-2c2n1C(=O)NCC2`, the IC50 in data set [1] is 0.29 µM; in data set [2], 0.85 µM. Consider `CCNC(=O)NCCCc1nn(C)c2c1c(=O)c1cc(Cl)ccc1n2O`, for which the concentration for half-maximal inhibition (IC50) was 0.5 µM in data set [1] and more than 30 µM in data set [2]. Turning to `CCOC(=O)NCCc1nn(C)c2c1c(=O)c1cc(Cl)ccc1n2O`, the IC50 in data set [1] is 0.43 µM; in data set [2], more than 30 µM. In turn, `Cn1nc(CCC(=O)O)c2c(=O)c3cc(Cl)ccc3n(O)c21` yielded an IC50 in data set [1] of more than 10 µM. As for `CCCc1nn(C)c2c1c(=O)c1cc(Cl)ccc1n2O`, the IC50 amounted to 1.31 µM in data set [1] and 26.6 µM in data set [2]. Regarding `CNC(=O)CCCc1nn(C)c2c1c(=O)c1cc(Cl)ccc1n2O`, the IC50 in data set [1] is 0.75 µM; in data set [2] it was more than 30 µM.

Compound `Cc1nn(C)c2c1c(=O)c1cc(Cl)ccc1n2OCc1ccccc1` displayed a concentration for half-maximal inhibition (IC50) in data set [1] of more than 10 µM. Take `CCOC(=O)Cn1nc(C)c2c(=O)c3cc(Cl)ccc3n(O)c21`: the IC50 is 7.64 µM in data set [1] and more than 30 µM in data set [2]. Take `CC(=O)NCCc1nn(C)c2c1c(=O)c1cc(Cl)ccc1n2O`: the IC50 in data set [1] is 0.78 µM; in data set [2], more than 30 µM. In the case of `Cc1nn(C)c2nc3ccc(Cl)cc3c(O)c12`, the concentration for half-maximal inhibition (IC50) in data set [1] is more than 10 µM. Consider `Cn1nc(CCN)c2c(=O)c3cc(Cl)ccc3n(O)c21`, for which the figures for the IC50 in data set [1] and in data set [2] were 2.83 µM and more than 30 µM, respectively.

Consider `CCc1nn(C)c2c1c(=O)c1cc(Cl)ccc1n2O`, for which the IC50 in data set [1] came to 0.96 µM; in data set [2], 32 µM. Taken in the same sequence, the figures for `CCCCc1nn(C)c2c1c(=O)c1cc(Cl)ccc1n2O` were 0.52 µM and more than 30 µM. Regarding `Cc1nn(C)c2c1c(=O)c1cc(Cl)ccc1n2OC(C)C`, in data set [1], the IC50 is more than 10 µM. Turning to `COn1c2ccc(Cl)cc2c(=O)c2c(C)nn(C)c21`, the values for the IC50 in data set [1] and in data set [2] were 4.59 µM and 19.4 µM, respectively. For `Cc1nn(C)c2c1c(=O)c1cc(Br)ccc1n2O`, the IC50 was 0.92 µM in data set [1] and more than 30 µM in data set [2]. Taken in the same sequence, the figures for `COCCc1nn(C)c2c1c(=O)c1cc(Cl)ccc1n2O` were 2.41 µM and 14.7 µM. `COc1cc(Cl)cc2c(=O)c3c(C(F)(F)F)nn(C)c3n(O)c12` yielded an IC50 in data set [1] of more than 10 µM. For the compound `Cc1nn(CC(=O)O)c2c1c(=O)c1cc(Cl)ccc1n2O`, the IC50 in data set [1] was 4.41 µM; in data set [2], more than 30 µM. `COC(=O)c1nn(C)c2c1c(=O)c1cc(Cl)ccc1n2O` came in with an IC50 in data set [1] of more than 10 µM.

In turn, `Cn1nc(C(F)(F)F)c2c(=O)c3c(Cl)c(Cl)ccc3n(O)c21` showed an IC50 in data set [1] of more than 10 µM. As to `CCOn1c2ccc(Cl)cc2c(=O)c2c(C)nn(C)c21`, the IC50 in data set [1] is 2.78 µM; in data set [2] it was 10.6 µM.

The values above are taken from ChEMBL document CHEMBL1147685, “Synthesis and SAR of 1,9-dihydro-9-hydroxypyrazolo[3,4-b]quinolin-4-ones as novel, selective c-Jun N-terminal kinase inhibitors” (Bioorg Med Chem Lett, 2006).
